Numbering of substitutions follows the chain as printed. Values belong to the compound of their own block, whether it stands above or below them.
What was measured:
[1] = biological target: T1, human alkyltransferase (wild type) (Homo sapiens, UniProt P16455); experiment: Inactivation of purified recombinant human alkyltransferase in vitro; format: biochemical; conditions: for less effective than BG: ortho-substituted BG derivatives
T1 sequence (P16455 1-207): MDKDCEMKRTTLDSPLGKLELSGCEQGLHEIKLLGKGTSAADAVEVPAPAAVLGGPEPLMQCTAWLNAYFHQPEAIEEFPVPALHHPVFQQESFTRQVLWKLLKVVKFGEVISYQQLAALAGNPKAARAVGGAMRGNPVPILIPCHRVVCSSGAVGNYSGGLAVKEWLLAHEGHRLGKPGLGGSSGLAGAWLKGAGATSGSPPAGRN

[2] = Stability in aqueous solution; format: physicochemical; conditions: for rearrangement to N^6-substituted 2-aminoadenine in heated water: heating
[3] = test system: alkyltransferase; conditions: BG free base; cited from earlier work
[4] = biological target: T1, human alkyltransferase (wild type); conditions: cited from earlier work
[5] = Solubility; format: physicochemical; conditions: at physiological pH
[6] = test system: HT29 cells; experiment: Sensitization of HT29 cells to killing by BCNU; format: cell-based, human; conditions: 2 h exposure prior to 40 μM BCNU; colony forming assay
Method in brief: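 HT29 cells in RPMI 1640 with 10% FBS. 24 h after plating, cells get test compound at varied concentrations for 2 h, then 40 μM BCNU for 2 h. Medium is then replaced with inhibitor-containing, BCNU-free medium for 16–18 h. Cells are replated at 250–1000 per 25 cm2 flask and grown 8 days. Colonies are saline-washed, stained with 0.5% crystal violet in ethanol, and counted.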

[7] = biological target: T2, S159A mutant alkyltransferase (Homo sapiens, UniProt P16455, S159A); experiment: Inactivation of purified S159A mutant alkyltransferase in vitro; format: biochemical; conditions: 30 min at 37°C
T2 sequence (P16455 1-207 S159A): T1 sequence (P16455 1-207) with S159A

Structure (SMILES): Nc1nc(OCc2ccccc2)c2nc[nH]c2n1 [BG, O^6-Benzylguanine]
- rate constant for the reaction [3]: ~600 M⁻¹ s⁻¹
- enhancement of inactivation of alkyltransferase by the presence of DNA [4]: 3–4 fold

Structure (SMILES): NCc1cccc(COc2nc(N)nc3nc[nH]c23)c1 [Compound 2, O^6-[3-(Aminomethyl)benzyl]guanine]
- solubility relative to BG [5]: approx. 1000 times
- sensitizing HT29 cells to BCNU [6]: much more effective than compound 1
- rearrangement to N^6-substituted 2-aminoadenine in heated water [2]: not observed

Structure (SMILES): NCc1ccc(COc2nc(N)nc3nc[nH]c23)cc1 [Compound 1, O^6-[4-(Aminomethyl)benzyl]guanine]
- IC50 ([7]; ED50 + DNA, + DNA): 0.028 µM
- IC50 ([7]; ED50 No DNA, no DNA): 0.16 µM
- rearrangement to N^6-substituted 2-aminoadenine in heated water [2]: not observed

The next lines start with the values.

- inhibition at 1000 µM ([1]; read-out: inhibition of alkyltransferase): < 10%
Structure (SMILES): Nc1nc(NCc2ccccc2CO)c2[nH]cnc2n1 [Compound 7, N^6-[2-(Hydroxymethyl)benzyl]-2-aminoadenine]

- less effective than BG [1]: > 200 fold
- half life of rearrangement of 3 to 7 ([2]; aqueous solution, 37°C (0.1 M sodium phosphate buffer pH 7.4, followed by UV, first order kinetics)): 51 h
Structure (SMILES): NCc1ccccc1COc1nc(N)nc2nc[nH]c12 [Compound 3, O^6-[2-(Aminomethyl)benzyl]guanine]

- less effective than BG [1]: > 200 fold
Structure (SMILES): Cc1ccccc1COc1nc(N)nc2nc[nH]c12 [Compound 6, O^6-[2-(Methyl)benzyl]guanine]

Reference: publication PMC2645950 (Journal of medicinal chemistry, 2008)
